Results on two compounds are retold here after ChEMBL document CHEMBL3414437, “Synthesis of CDDO-amino acid-nitric oxide donor trihybrids as potential antitumor agents against both drug-sensitive and drug-resistant colon cancer” (J Med Chem, 2015).

Series [1] deals with HCT-8. Kind of series: Inhibition of ERK protein phosphorylation in FU-resistant human HCT8 cells at 1 uM incubated for 24 hrs by Western blotting method. It is filed as cell-based. In outline:
(§1)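 Cells (1 x 10^6) grown 24 h in 6 cm dishes, then exposed in duplicate for 24 h to 0.25, 0.5 or 1 µM compound, with or without PTIO. Lysates (20 µg/lane) were run on 7.5% SDS-PAGE, blotted to PVDF and blocked in 5% milk. HRP secondaries with ECL detection; bands quantified by densitometry against β-actin or GAPDH. Three separate experiments, mean ± SD.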
In general terms: In western blotting, separated proteins are transferred to a membrane and probed.

Series [2] relates to Mus musculus. Kind of series: Toxicity in nude BALB/c mouse xenografted with FU-resistant human HCT8 cells assessed as abnormal weight changes in liver at 59.4 umol/kg administered as via oral gavage daily for 21 days. Format: organism-based, HCT-8. The conditions noted are these: in vivo, 504 h. In outline: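 Male BALB/c nude mice, 6-8 weeks old, inoculated s.c. in right flank with HCT-8/5-FU cells (2 × 10^6/mouse). Once tumors reached 180-200 mm3 (9-11 days post-implantation), mice were randomized and dosed by gavage daily for 21 consecutive days in cremophor-EL/DMSO/PBS (1:1:8) (vehicle alone 0.2 mL). Body weights recorded on day 1 and day 21. Organ size, color and weights were inspected for liver, kidney, lung and heart. n = 8 per group; mean ± SD.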
In general terms: Xenograft models place foreign cells or tissue in a host animal.

In series [3] the test system is Mus musculus. The experiment in a line: Toxicity in nude BALB/c mouse xenografted with FU-resistant human HCT8 cells assessed as abnormal size changes in heart at 59.4 umol/kg administered as via oral gavage daily for 21 days. Format: organism-based, HCT-8. The conditions noted are these: in vivo, 504 h. In outline:
(§2)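 Male BALB/c nude mice aged 6-8 weeks, implanted s.c. in the right flank with HCT-8/5-FU cells (2 × 10^6). Once tumors reached 180-200 mm3 (days 9-11), randomized to daily gavage for 21 days in cremophor-EL/DMSO/PBS (1:1:8), 0.2 mL. At the end, liver, kidney, lung and heart checked for size, colour and weight. n = 8 per group.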

Series [4] concerns HCT-8. Kind of series: Inhibition of MRP1 protein expression in FU-resistant human HCT8 cells at 1 uM incubated for 24 hrs by Western blotting method. Format: functional, cell-based. In outline: as §1
Series [5] has as its target RAC-alpha serine/threonine-protein kinase (Homo sapiens) (UniProt P31749). The experiment in a line: Inhibition of AKT protein phosphorylation in human HCT8 cells at 1 uM incubated for 24 hrs by Western blotting method. It is filed as cell-based. The conditions noted are these: HCT-8. In outline: as §1
In series [6] the test system is Mus musculus. Kind of series: Toxicity in nude BALB/c mouse xenografted with FU-resistant human HCT8 cells assessed as abnormal size changes in kidney at 59.4 umol/kg administered as via oral gavage daily for 21 days. Format: organism-based, HCT-8. The conditions noted are these: in vivo, 504 h. In outline: as §2
The subject of series [7] is HCT-8. Kind of series: Inhibition of MRP1 protein expression in FU-resistant human HCT8 cells at 0.25 to 1 uM incubated for 24 hrs by Western blotting method. Format: functional, cell-based. In outline:
as §1

Series [8] deals with HCT-8. The experiment in a line: Induction of apoptosis in 5-FU resistant human HCT8 cells incubated for 24 hrs by FITC-Annexin-V and propidium iodide staining based flow cytometry. It is filed as functional, cell-based. Background: Flow cytometry measures light scatter and fluorescence of single cells or particles in a stream.
For series [9], the system named is Mus musculus. Kind of series: Toxicity in ICR mouse assessed as body weight changes at 0.60 x 10^3 to 2.38 x 10^3 umol/kg administered as single dose via oral gavage measured up to 14 days post treatment. The conditions noted are these: in vivo, 336 h. Format: organism-based. In outline:
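Adult ICR mice of either sex were randomised and given a single oral gavage dose of 500, 1000, 1500 or 2000 mg/kg in cremophor-EL/DMSO/PBS (1:1:8). Survival, behaviour, water and food intake, body weight and activity were monitored for up to 14 days. Body weights were taken on days 0, 7 and 14.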

Series [10] has as its system HCT-8. Kind of series: Antiproliferative activity against human HCT8 cells assessed as inhibition of cell proliferation at 0.125 to 0.5 uM incubated for 72 hrs after 24 hrs of pre-treatment with 0.75 uM and 1 .5 uM pepT1 substrate Gly-Sar by MTT assay. It is filed as functional, cell-based. In outline: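 Cells pretreated with or without Gly-Sar (0.75 or 1.5 µM) for 24 h, then given a range of compound concentrations for 72 h. Proliferation inhibition measured by MTT.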

For series [11], the target named is Multidrug resistance-associated protein 1 (Homo sapiens, UniProt P33527). The experiment in a line: Induction of nitrosylation of MRP1 protein in FU-resistant human HCT8 cells at 0.25 to 1 uM incubated for 24 hrs by Western blotting method. It is filed as cell-based. The conditions noted are these: hct-8, 24 h. In outline: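 HCT-8/5-FU cells (1 × 10^6) treated in duplicate for 24 h with 0.25, 0.5 or 1 µM test compound or 1 µM reference, with or without PTIO. Lysates immunoprecipitated overnight at 4 °C with anti-nitrotyrosine antibody on protein G beads. Eluates blotted with specific anti-Pgp, anti-MRP1 or anti-BCRP antibodies and quantified by densitometry. Mean ± SD of three experiments.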

The subject of series [12] is HCT-8. Kind of series: Inhibition of ERK protein phosphorylation in human HCT8 cells at 0.25 to 1 uM incubated for 24 hrs by Western blotting method. It is filed as cell-based. In outline: as §1
Series [13] deals with HCT-8. Kind of series: Inhibition of HIF-1alpha protein expression in FU-resistant human HCT8 cells at 0.25 to 1 uM incubated for 24 hrs by Western blotting method. It is filed as functional, cell-based. In outline: as §1
Series [14] deals with Mus musculus. The experiment in a line: Toxicity in nude BALB/c mouse xenografted with FU-resistant human HCT8 cells assessed as abnormal weight changes in heart at 17.8 to 35.7 umol/kg administered as via oral gavage daily for 21 days. It is filed as organism-based, HCT-8. The conditions noted are these: in vivo, 504 h. In outline:
as §2

Series [15] has as its system HCT-8. The experiment in a line: Antiproliferative activity against 5-FU resistant human HCT8 cells assessed as inhibition of cell proliferation at 0.25 uM after 24 hrs by MTT assay. It is filed as functional, cell-based.
Series [16] is described as follows: Antitumor activity against FU-resistant human HCT8 cells xenografted in nude BALB/c mouse assessed as reduction in tumor weight at 17.8 umol/kg administered as via oral gavage daily for 21 days. Format: functional. The conditions noted are these: HCT-8, po, 504 h. In outline: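 Male BALB/c nude mice, 6–8 weeks old, inoculated s.c. in the right flank with HCT-8/5-FU cells (2 × 10^6). Once tumors reached 180–200 mm3 (days 9–11), mice were randomized (n = 8) to daily oral gavage for 21 days in cremophor-EL/DMSO/PBS (1:1:8). Tumor volume = W2(L/2), caliper-measured every other day, blinded; tumors weighed at end.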

Series [17] can be described thus: Toxicity in male ICR mouse assessed as mouse mortality at 2.38 x 10^3 umol/kg administered as single dose via oral gavage measured up to 14 days post treatment. It is filed as organism-based. The conditions noted are these: in vivo. In outline: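 Female or male adult ICR mice, 10 per sex group, were randomised and given a single oral gavage dose of 2,000 mg/kg in cremophor-EL/DMSO/PBS (1:1:8). Total mortality was recorded over days 1–14, and body weight on days 0, 7 and 14 as mean ± SD.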

Series [18] has as its system Mus musculus. The experiment in a line: Toxicity in female ICR mouse assessed as body weight level at 2.38 x 10^3 umol/kg administered as single dose via oral gavage measured on day 14 post treatment (reference value: 19.5 +/- 0.85 g). Format: organism-based. The conditions noted are these: in vivo.
Series [19] relates to Mus musculus. Kind of series: Toxicity in female ICR mouse assessed as body weight level at 2.38 x 10^3 umol/kg administered as single dose via oral gavage measured on day 7 post treatment (reference value: 19.8 +/- 0.92 g). It is filed as organism-based. The conditions noted are these: in vivo.
Series [20] has as its system HCT-8. The experiment in a line: Antiproliferative activity against 5-FU resistant human HCT8 cells assessed as inhibition of cell proliferation at 0.25 uM dosed 1 hr after NO scavenger carboxy-PTIO treatment and measured after 24 hrs by MTT assay. It is filed as functional.
Series [21] concerns Mus musculus. Kind of series: Toxicity in nude BALB/c mouse xenografted with FU-resistant human HCT8 cells assessed as abnormal color changes in kidney at 17.8 to 35.7 umol/kg administered as via oral gavage daily for 21 days. Format: organism-based, HCT-8. The conditions noted are these: in vivo, 504 h. In outline:
as §2

The source made the active and inactive calls. The rule behind the calls is not given here.

Sequence of RAC-alpha serine/threonine-protein kinase (Homo sapiens) (P31749 whole entry): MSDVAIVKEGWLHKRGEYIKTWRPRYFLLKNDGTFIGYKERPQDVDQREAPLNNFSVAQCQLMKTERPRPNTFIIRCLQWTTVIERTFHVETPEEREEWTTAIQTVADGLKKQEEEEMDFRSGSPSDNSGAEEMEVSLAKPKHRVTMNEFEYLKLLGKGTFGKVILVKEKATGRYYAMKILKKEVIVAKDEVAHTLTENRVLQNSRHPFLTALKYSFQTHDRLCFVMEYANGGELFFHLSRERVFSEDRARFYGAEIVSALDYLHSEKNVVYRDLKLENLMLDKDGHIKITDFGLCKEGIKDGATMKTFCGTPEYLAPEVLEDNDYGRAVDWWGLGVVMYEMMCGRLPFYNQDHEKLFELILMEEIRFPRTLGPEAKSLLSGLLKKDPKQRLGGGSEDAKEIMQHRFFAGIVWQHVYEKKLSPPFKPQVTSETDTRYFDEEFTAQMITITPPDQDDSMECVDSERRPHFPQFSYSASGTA
Sequence of Multidrug resistance-associated protein 1 (P33527 whole entry): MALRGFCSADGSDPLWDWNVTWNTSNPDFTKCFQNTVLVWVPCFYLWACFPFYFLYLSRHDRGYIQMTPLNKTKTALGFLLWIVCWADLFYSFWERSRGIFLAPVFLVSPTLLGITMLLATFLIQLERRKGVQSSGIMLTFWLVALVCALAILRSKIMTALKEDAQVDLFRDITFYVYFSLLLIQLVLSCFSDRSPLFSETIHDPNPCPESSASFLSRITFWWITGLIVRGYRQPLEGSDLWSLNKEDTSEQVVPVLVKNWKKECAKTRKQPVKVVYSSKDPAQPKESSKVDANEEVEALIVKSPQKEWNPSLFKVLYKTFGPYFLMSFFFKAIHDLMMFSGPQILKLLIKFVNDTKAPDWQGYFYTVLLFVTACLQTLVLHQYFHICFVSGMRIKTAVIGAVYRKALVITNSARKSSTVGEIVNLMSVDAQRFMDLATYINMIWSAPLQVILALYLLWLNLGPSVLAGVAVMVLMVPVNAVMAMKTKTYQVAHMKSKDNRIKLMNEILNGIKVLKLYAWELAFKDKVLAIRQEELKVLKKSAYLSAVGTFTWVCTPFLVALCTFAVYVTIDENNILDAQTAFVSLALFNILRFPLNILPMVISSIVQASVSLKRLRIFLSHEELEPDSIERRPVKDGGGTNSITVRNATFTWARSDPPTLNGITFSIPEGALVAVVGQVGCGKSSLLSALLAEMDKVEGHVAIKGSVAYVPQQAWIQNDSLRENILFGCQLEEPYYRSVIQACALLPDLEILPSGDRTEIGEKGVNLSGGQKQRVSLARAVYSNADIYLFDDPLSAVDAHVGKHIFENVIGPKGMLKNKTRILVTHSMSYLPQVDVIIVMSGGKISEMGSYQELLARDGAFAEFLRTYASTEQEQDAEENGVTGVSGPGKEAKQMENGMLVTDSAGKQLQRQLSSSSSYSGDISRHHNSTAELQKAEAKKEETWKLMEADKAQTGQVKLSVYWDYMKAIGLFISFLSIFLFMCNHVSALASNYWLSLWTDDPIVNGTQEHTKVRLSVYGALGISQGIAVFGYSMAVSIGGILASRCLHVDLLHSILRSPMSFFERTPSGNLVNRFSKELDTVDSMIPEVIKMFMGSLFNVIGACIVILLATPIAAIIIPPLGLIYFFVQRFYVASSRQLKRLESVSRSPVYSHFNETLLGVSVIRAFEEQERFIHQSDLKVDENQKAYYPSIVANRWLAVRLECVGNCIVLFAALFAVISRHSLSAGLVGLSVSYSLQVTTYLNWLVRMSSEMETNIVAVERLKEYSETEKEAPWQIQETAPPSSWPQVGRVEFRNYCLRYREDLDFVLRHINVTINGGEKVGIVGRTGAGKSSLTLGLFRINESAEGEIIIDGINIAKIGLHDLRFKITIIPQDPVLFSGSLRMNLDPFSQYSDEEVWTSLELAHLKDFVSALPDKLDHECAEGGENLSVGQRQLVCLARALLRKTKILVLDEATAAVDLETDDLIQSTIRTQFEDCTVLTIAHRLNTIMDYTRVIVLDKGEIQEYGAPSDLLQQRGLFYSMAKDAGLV

For `COC(=O)[C@]12CCC(C)(C)C[C@H]1[C@H]1C(=O)C=C3[C@@]4(C)C=C(C#N)C(=O)C(C)(C)[C@@H]4CC[C@@]3(C)[C@]1(C)CC2` [BARDOXOLONE METHYL], the inhibition entry (in the series with HCT-8 [1]; in series [5]) was “Active” throughout. Further, the Activity entry in the series with Mus musculus [2], with Mus musculus [3] and with Mus musculus [6] was “Non-toxic” in each case. For the same compound, the inhibition result in the series with HCT-8 [4] was “inactive”.

As usually defined, the inhibition in vivo is the share of the control response that was lost under treatment. In general, mortality refers to the share of the test organisms that died. As for `CC1(C)CC[C@]2(C(=O)NCC(=O)OCC#CCOc3no[n+]([O-])c3S(=O)(=O)c3ccccc3)CC[C@]3(C)[C@H](C(=O)C=C4[C@@]5(C)C=C(C#N)C(=O)C(C)(C)[C@@H]5CC[C@]43C)[C@@H]2C1`, the inhibition entry with HCT-8 [7], with HCT-8 [12] and with HCT-8 [13] was “Dose-dependent effect” each time. Also, the Activity result in the series with HCT-8 [8] was “Dose-dependent effect”; with Mus musculus [9] it was “Non-toxic”; in [11], “Dose-dependent effect”; in the series on Mus musculus [14], “Non-toxic”; in the series with Mus musculus [18], 30 g; in the series on Mus musculus [19], 25 g. Besides, in the series with Mus musculus [21], the Activity entry was “Non-toxic”. The inhibition entry with HCT-8 [10] and in the series with HCT-8 [20] was “inactive” each time. The result in the series on HCT-8 [15] was Active. Also, the inhibition in vivo at 17.8 µmol/kg in [16] came out at 49.2%. Moreover, the mortality at 336 h in series [17] is 0%.
